From ChEMBL document CHEMBL4513216, “Probing the Open Global Health Chemical Diversity Library for Multistage-Active Starting Points for Next-Generation Antimalarials” (ACS Infect Dis, 2020)

Test: Toxicity liver stage against HepG2, at 10uM
Format: cell-based
Design: test concentration 10 uM, cell line HepG2-A16-CD81EGFP
Settings: human, HepG2-A16-CD81EGFP cells; read-out: INHIBITION
Procedure, shortened: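 Uninfected HepG2-A16-CD81EGFP cells, 3 × 10^3 per well, 1536-well, plated on prespotted compound at 10 μM final, parasite-free screening media added to match infected plates; puromycin 10 μM positive, DMSO 0.5% negative; run in parallel with 48 h PbLuc assay at 37 °C, 5% CO2; viability by CellTiter-Glo luminescence, normalized to controls.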

Row | Compound | cytotoxicity at 10 µM [%]
1 | CCOC(=O)CNC(=O)c1cccnc1Oc1ccc(Cl)cc1 | 1.63
2 | CCn1cc2c(n1)C(COCC1CC1)CN(C(=O)c1cnoc1C)C2 (stereo unspecified) | 17.5
3 | N#Cc1cccc(N2CCOCC3(CCCN(C(=O)NC4CC4)C3)C2)c1 (stereo unspecified) | 14.1
4 | CN(C)CC(=O)N1CCc2ncnc(-c3ccoc3)c2CC1 | -7.36
5 | O=C(NCCc1ccccc1)N1CC[C@@H]2CNS(=O)(=O)[C@@H]2CC1 | -5.12
6 | O=C(c1cc2c(s1)CCN2C(=O)C1CC1)N1CCCC1 | 2.62
7 | Cc1nnc([C@@H]2CC[C@@H]3[C@@H](CCN3C3CCC3)O2)o1 | 8.19
8 | Cc1nnc([C@@]23CCO[C@@H]2CCN(S(C)(=O)=O)C3)o1 | 9.16
9 | Cc1ccc(CN2CC[C@H]3OCC[C@@]3(C(=O)N3CCCO3)C2)s1 | 2.08
10 | O=C(Cc1ccc2c(c1)OCC2)Nc1nn[nH]n1 | 0.548
11 | CN(CC1CC1)c1ccc2ccc(C(=O)NCCN3CCOCC3)cn12 | 5.57
12 | CC(C)CN1CCC2(CCN(Cc3ccsc3)CC2)C1=O | 5.24
13 | Cc1nc([C@@H]2C[C@@H]3CCN(C(=O)c4occc4C)C[C@H]3O2)no1 | -1.04
14 | CCn1ccc(NC(=O)CN2C(=O)C(C)(C)c3ccccc32)n1 | -16.9
15 | CCC(c1ccccc1)c1nn2c(CN(CC)CC)nnc2s1 (stereo unspecified) | 7.79
16 | CN1CCc2nc(C3CCCN(S(=O)(=O)N4CCCC4)C3)ncc2C1 (stereo unspecified) | 2.4
17 | CC1(c2ncc(CN3CCN(c4ncccn4)CC3)cn2)CCCCO1 (stereo unspecified) | 1.16
18 | c1cnc(Nc2ccc(C3CCCCN3Cc3ccncc3)cn2)nc1 (stereo unspecified) | -1.57
19 | Cc1cncc(C2CCN(Cc3ccncc3)CC2)n1 | -3.08
20 | c1cnc(N2CCC(c3cc4cccnc4[nH]3)CC2)nc1 | -7.28
21 | COCCC(=O)N1CCCC1c1nc(O)cc(C(C)C)n1 (stereo unspecified) | -26.4
22 | CC(C)c1cc(O)nc(C2CCCN2C(=O)C(C)(C)C)n1 (stereo unspecified) | -17.8
23 | OCCN1CCC(c2cncc(-c3cccc(Cl)c3)n2)CC1 | -31.7

Row | Compound | cytotoxicity at 10 µM [%]
24 | Cc1cc(CN2CCC(O)(Cn3ccc4ncccc43)CC2)c(C)s1 | -16.1
25 | Cc1cc(C2CCCN(C(=O)c3cccnc3)C2)ccn1 (stereo unspecified) | -21.3
26 | CC(C)(C)C(=O)N1CCC(c2nc(O)cc(-c3ccccn3)n2)CC1 | -1.13
27 | CN(Cc1ccc(F)cc1)CC1(O)CCN(C(=O)c2ccccc2)C1 (stereo unspecified) | -1.7
28 | Oc1nc(N2CCOCC2)nc2c1CCN(Cc1cccnc1)CC2 | -3.71
29 | CS(=O)(=O)N1CC2(CCCN2Cc2ccc(Cl)cc2)Cc2ccccc21 (stereo unspecified) | 17
30 | COCC(=O)N1CCN(C(C)C(=O)NC(C)C)CC1 (stereo unspecified) | 1.06
31 | CCn1cc(CNC(C)c2noc(-c3ccc(Cl)cc3)n2)cn1 (stereo unspecified) | 3.63
32 | Cn1ccc(CS(=O)(=O)Cc2cccc(F)c2)cc1=O | 6.83
33 | Cc1ncc(C(=O)N2CCCC2c2c(C)nn(C)c2C)s1 (stereo unspecified) | 1.51
34 | CCC(C)(C)N(C)CCOc1cccc(S(C)(=O)=O)c1 | -8.42
35 | CCN1CCN2CCCN(S(=O)(=O)c3ccc(S(C)(=O)=O)cc3)C2C1=O (stereo unspecified) | 5.36
36 | Cc1noc(CCCC(=O)NCC(c2ccco2)N2CCCC2)n1 (stereo unspecified) | -0.363
37 | Cc1cnn(CCC(=O)NS(=O)(=O)N2CCCc3ccccc32)c1 | 9.73
38 | Cc1cc(C(=O)OCC2CCCN2C(N)=O)c(C)o1 (stereo unspecified) | 6.72
39 | O=C(Cc1ccc2c(c1)CCO2)Nc1ccc(-n2cncn2)nc1 | 3.62
40 | COC(=O)C1CN(Cc2ccccc2C(C)(C)C#N)CCO1 (stereo unspecified) | -1.78
41 | Cc1cnc(CN(C)C2CCN(Cc3cnc(C)s3)C2)o1 (stereo unspecified) | -0.0499
42 | Cc1cnn(CCNCC(O)c2ccc(C(F)(F)F)cc2)c1 (stereo unspecified) | 4.48
43 | CC(C)Oc1ncc(C(=O)N2CCCC(C(=O)O)C2)cc1Cl (stereo unspecified) | -6.94
44 | O=C(CN1CCCCC1Cn1cncn1)Nc1ccncc1 (stereo unspecified) | 11.2
45 | c1cncc(CN(Cc2ccc(-n3ccnc3)cc2)CC2CCCO2)c1 (stereo unspecified) | -0.242
46 | Cc1cnn(CC2CCCN2C(=O)c2ccc3c(c2)nnn3C)c1 (stereo unspecified) | 18.4

Row | Compound | cytotoxicity at 10 µM [%]
47 | Cc1noc(C(C)Nc2ccc(N3CCOCC3)cc2C)n1 (stereo unspecified) | -3.92
48 | CC(NCC1CCN(CCO)CC1)c1ccc(Cl)cc1 (stereo unspecified) | -9.12
49 | Cc1nnc(CN(C)CCCOc2ccc(Cl)cc2)o1 | -1.69
50 | Cn1nc(Br)c2c(NCCSCCCO)ncnc21 | 14.5
51 | O=C(c1ccc(=O)[nH]n1)N(CCO)Cc1cc(Br)ccc1F | 7.56
52 | COc1ccc(OC)c(-n2nnnc2SCC2CCCN(C)C2)c1 (stereo unspecified) | 1.28
53 | CC(Cc1cccc(F)c1)NCc1cnc(N2CCN(C)CC2)nc1 (stereo unspecified) | -5.44
54 | CN(C)CC1CN(Cc2cc(Cl)cc3cccnc23)CCO1 (stereo unspecified) | 5.26
55 | N#Cc1ccc(F)c(CN2CCNC(=O)C2c2cccs2)c1 (stereo unspecified) | 11.5
56 | CC(C)CC(C)NCCCN1CCCN(C)CC1 (stereo unspecified) | 24.7
57 | Cc1cc(C)c(CNC(=O)NCc2nnc3n2CCC3)c(=O)[nH]1 | 22.1
58 | Cn1cc(C(O)CNC(=O)Nc2cc(F)ccc2-n2cccn2)cn1 (stereo unspecified) | 1.01
59 | CSC(CNS(=O)(=O)c1cnn(C)c1)c1cccc(Cl)c1 (stereo unspecified) | 4.63
60 | CC(C)CNC(=O)Nc1ccc(CN2CCOC2=O)cc1 | 10.2
61 | CCOCC1CN(S(=O)(=O)Cc2ccccc2)Cc2nccn2C1 (stereo unspecified) | -105
62 | CCC1=N[C@@]2(CC[C@@H]3CN(CC)C[C@@H]32)C(=O)N1C | -102
63 | CNc1nc2c(s1)C(=O)CN(C(=O)NCCc1ccccc1)C2 | -7.38
64 | CC(C)[C@H](NS(C)(=O)=O)C(=O)NCc1cc(-c2ccco2)n[nH]1 | -9.13
65 | COCC(=O)N1CC[C@]2(O)CCN(Cc3cccnc3OC)C[C@@H]2C1 | 8.72
66 | CCCc1ccc(C(=O)N2CCc3c(nc(N(C)C)[nH]c3=O)C2)cc1 | 8.7
67 | CCc1cc(NC2CCS(=O)(=O)CC2)nc(N2CCCCC2)n1 | -15.8
68 | COc1cccc(OCC2CCCN(C(=O)c3ccc(N)nc3)C2)c1 (stereo unspecified) | 3.37
69 | OCCn1ncc2c1CN(CC1CCOc3ccccc3C1)C2 (stereo unspecified) | -5.35

Row | Compound | cytotoxicity at 10 µM [%]
70 | Cc1nccn1Cc1nnc(C2CCCN(Cc3cccnc3)C2)n1C (stereo unspecified) | -6.15
71 | CSc1ccc(C(=O)N2CCOCC2c2c(C)nn(C)c2C)o1 (stereo unspecified) | -2.12
72 | N#Cc1ccsc1NC(=O)CN1CCn2c(nnc2C2CC2)C1 | -14.5
73 | O=C(O)c1cc(S(=O)(=O)N2CCOc3ccccc32)cc(Cl)c1Cl | -4.36
74 | COc1cc(C)nc(N2CCN(C(=O)COCC3CC3)CC2)n1 | -5.92
75 | CC(C(=O)NCc1ccnc(N2CCN(C)CC2)c1)S(C)(=O)=O (stereo unspecified) | -13.9
76 | O=C(NCC(=O)N1CCCC(c2ccccc2)CC1)c1ccoc1 (stereo unspecified) | -4.31
77 | CCC(O)CN1CCN(C(=O)c2sccc2C(C)C)CC1 (stereo unspecified) | 6.89
78 | NC(=O)c1csc(C(=O)N2CCCC(n3cccn3)C2)c1 (stereo unspecified) | -2.77
79 | NC(=O)c1ccc(C(=O)N2CCCC(n3ccnc3)C2)s1 (stereo unspecified) | -20.5
80 | O=C(O)c1c[nH]c2cc(NS(=O)(=O)c3cccc(Cl)c3F)ccc12 | -10.5
81 | Cc1noc(C)c1C(=O)NCC(c1ccc(F)cc1)N(C)C (stereo unspecified) | -0.0707
82 | COCCN1CCC(N(Cc2noc(C3CC3)n2)C(C)=O)C1 (stereo unspecified) | -12.4
83 | Cc1cccc(-c2ccc(C(=O)NCCN(C)C3CC3)c(=O)[nH]2)c1 | -6.81
84 | Cc1ccc(C(=O)N2CCN(CCC(C)(C)C)CC2)c(=O)[nH]1 | -6.95
85 | NC(=O)CC1CCN(C(=O)CCOc2ccc(Cl)cc2)CC1 | -7.98
86 | CCCNC(=O)CN1CCN(Cc2csc(C(C)(C)C)n2)CC1 | -7.88
87 | CCC1CN(CCNC(C)=O)CCN1CCOC (stereo unspecified) | -3.09
88 | CCOc1cccc2c1OCC(C(=O)NS(=O)(=O)c1ccc(Cl)cc1)=C2 | -11.1
89 | O=C(NCCOc1ccc2c(c1)OCO2)N1CCC1 | -6.24
90 | CCc1cnc(CN2CCC(N(C)Cc3noc(C4CC4)n3)C2)o1 (stereo unspecified) | -10.2
91 | COc1cccc(Nc2nc(C3CCNCC3)c3sc(C)c(C)n23)c1 | 4.24
92 | COc1ccc(C(CNS(=O)(=O)c2cn(C)nc2C)N2CCCC2)cc1 (stereo unspecified) | 4.11

Row | Compound | cytotoxicity at 10 µM [%]
93 | Cc1cccc(CS(=O)(=O)c2nnc([C@@H](N)Cc3ccccc3)o2)c1 | 7.09
94 | COCCN1CCC2(CC1)CN(CCn1cccn1)C(=O)CO2 | 7.22
95 | CCCS(=O)(=O)N1CCn2cc(CNc3ccccn3)nc2C1 | 9.1
96 | COCCN1CCC12CCN(C(=O)Cc1cccs1)C2 (stereo unspecified) | 7.89
97 | O=C(c1cscn1)N1CCc2ncc(CN3CCCC3)n2CC1 | -111
98 | c1cnc(N2CCO[C@H]3CN(Cc4csnn4)C[C@H]32)cn1 | 4.23
99 | CC(C)N1CCC2(CCCN(C(=O)c3cncn3C)C2)CC1 | -0.0499
100 | O=C(c1cnccn1)N1CC2(CCN(Cc3ccsc3)C2)C1 | -4.23
101 | CC(C)N(C)C[C@H]1OC[C@@H]2CCN(Cc3cccc(C#N)c3)C[C@@H]21 | 9.28
102 | Cc1c(F)cccc1S(=O)(=O)NC(C)(C)CN | 0.926
103 | CN1CCC2(CCN(CC3CC3)CC2)C1=O | 10.9
104 | c1csc(CN2CCC3(CC2)CCN(CC2CC2)CC3)n1 | 3.17
105 | CN1CCCn2c(nc(CNS(=O)(=O)C3CC3)cc2=O)C1 | 5.92
106 | Cc1cccc(C(=O)N2C[C@@H]3CCN(c4cccnc4)C[C@@H]3C2)c1 | 3.76
107 | Clc1ccccc1CN1CCc2nc(C3CCNCC3)ncc2C1 | -36.6
108 | CN(C)CCOCc1ncn2c1CN(c1ncc(F)cn1)CCC2 | 15
109 | COCCN1CCN(Cc2ccco2)Cc2ccc(C)nc21 | 0.657
110 | c1cnc(N2CCOCC3(CCCN(Cc4cc[nH]n4)C3)C2)nc1 (stereo unspecified) | 3.35
111 | COc1ccc(F)cc1C(=O)N1C[C@H]2CC(OC)C[C@H]2C1 (stereo partly specified) | -2.19
